Screening data from PubChem BioAssay.
MC4R barr agon: human MC4R agonism via beta-arrestin; P32245; U2OS MC4R beta-arrestin complementation, luminescence; percent of melanotan II response, DMSO zero; activation, % at 8.9 µM; hit rate 0.98% among 360,000; AID 540308;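 active means activation above a per-plate cutoff, the mean activation of sample wells on that plate plus 3 SD, cut at about 8% in these data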
CSC inhib: cancer stem cell inhibition; cancer stem cell-like cells viability, luminescence; AID 2717; hit rate 1.1% among 300,000; inhibition, % at 7.5 µM; in the data active means inhibition above about 75%; tested in HMLE shEcad cells
TMEM16A act: mouse TMEM16A channel activation, primary screen; Q8BHY3; HEK293 TMEM16A/YFP-H148Q/I152L, iodide quench fluorescence; active compounds read low; B-score at 10 µM; hit rate 0.3% among 340,000; AID 623877;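 active means fluorescence-ratio B-score plate-corrected deviation score at least 3 library SD below zero, with starting fluorescence score within 5 deviations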;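 further: channel opened by trigger with iodide after compound preincubation; score built on the fluorescence ratio of max minus min over baseline; more negative score means more quench and so TMEM16A activation or potentiation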
Beta apoptosis: beta cell apoptosis inhibition; INS-1E cytokine-induced death, ATP luminescence, 48 h; percent of positive-control rescue, neutral wells zero; protection from apoptosis, % (no concentration beside the values); hit rate 0.8% among 300,000;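 active means Every replicate reaches about 75%, or at least half do and their mean reaches it too, limit read from the data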;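 further: 0% = cytokine-treated negative control wells and 100% = positive control rescue; higher means more ATP so stronger rescue from cytokine killing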
MC4R antagonist: blocks human MC4R cAMP signaling. P32245. MC4R-expressing cells, MTII-stimulated cAMP, LANCE TR-FRET. hit rate 0.48% among 360,000. inhibition, % at 6.5 µM;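 active means inhibition above its plate's cutoff, the mean of tested wells on that plate plus 3 SD, cut at about 29% in these data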;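 further: 0% = Melanotan II alone and 100% = Melanotan II plus saturating MCL0020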
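system = U2OS cells with stable human MC4R expression | also added = Melanotan II challenge after compound preincubation | dosing = one concentration, 6.5 µM nominal | incubation = compound 30 min, challenge 1 h, detection 1 h | measured by = TR-FRET with Eu-cAMP and labeled anti-cAMP, 671 nm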
TMEM16A inh: blocks the mouse calcium-activated chloride channel TMEM16A. AID 588511. hit rate 1.2% among 310,000. HEK293 TMEM16A/YFP iodide influx fluorescence, ionomycin. Q8BHY3. normalized B-score (activity score, 25-100; higher = stronger inhibition) at 10 µM;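 active means ratio plate-corrected score three or more library SD toward inhibition, starting fluorescence score within five deviations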;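 further: score derived from kinetic fluorescence span divided by baseline fluorescence per well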
TMEM16A reconf: TMEM16A (mouse) chloride channel inhibition, re-confirmation; shares compounds with TMEM16A inh; AID 652189; inhibition, % at 10 µM; HEK293 TMEM16A/YFP-H148Q, iodide quench fluorescence; ionomycin added to raise cell calcium; hit rate 39% among 2,300;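 active means mean duplicate percent inhibition, scaled so buffer wells are 0 and the reference blocker 100, over three buffer SD above buffer mean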
HEK293 Ca mobil: alters calcium mobilization in TMEM16A HEK293 cells, counter-screen | shares compounds with TMEM16A inh | hit rate 2% among 2,300 | TMEM16A/YFP HEK293, Fluo4 calcium mobilization | AID 652231 | calcium response (% of ionomycin), % at 10 µM;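 active means duplicate-averaged calcium signal over 20% of the ionomycin maximum, relative to buffer baseline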;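 further: each well's signal is peak minus trough fluorescence divided by its pre-addition baseline; 0% = buffer wells and 100% = ionomycin wells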
YFP-HEK293 quench: counter-screen for TMEM16A inhibitors: effect in parental YFP-HEK293 cells | 2,300 tested, under 10 active | shares compounds with TMEM16A inh | YFP ratio F(max-min)/F0 at 10 µM | iodide YFP quench, ionomycin;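 active means yellow fluorescent protein signal ratio exceeding the buffer control mean by over 5 SD of those controls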;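 further: ratio is mean of duplicate wells from kinetic YFP trace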
ClC-1 rat inh: blocks the rat ClC-1 voltage-dependent chloride channel | AID 652236 | ratio percent, % at 10 µM | 2,300 tested, under 10 active | CHO ClC-1-YFP, iodide influx fluorescence quench; iodide control reads 0, buffer control 100 | shares compounds with TMEM16A inh;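 active means duplicate-mean ratio percent above the mean of iodide-only control wells, which defines zero, plus 5 of their SD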;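 further: higher percent means stronger block of ClC-1 iodide influx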
Target sequence (P35524 whole entry, looked up): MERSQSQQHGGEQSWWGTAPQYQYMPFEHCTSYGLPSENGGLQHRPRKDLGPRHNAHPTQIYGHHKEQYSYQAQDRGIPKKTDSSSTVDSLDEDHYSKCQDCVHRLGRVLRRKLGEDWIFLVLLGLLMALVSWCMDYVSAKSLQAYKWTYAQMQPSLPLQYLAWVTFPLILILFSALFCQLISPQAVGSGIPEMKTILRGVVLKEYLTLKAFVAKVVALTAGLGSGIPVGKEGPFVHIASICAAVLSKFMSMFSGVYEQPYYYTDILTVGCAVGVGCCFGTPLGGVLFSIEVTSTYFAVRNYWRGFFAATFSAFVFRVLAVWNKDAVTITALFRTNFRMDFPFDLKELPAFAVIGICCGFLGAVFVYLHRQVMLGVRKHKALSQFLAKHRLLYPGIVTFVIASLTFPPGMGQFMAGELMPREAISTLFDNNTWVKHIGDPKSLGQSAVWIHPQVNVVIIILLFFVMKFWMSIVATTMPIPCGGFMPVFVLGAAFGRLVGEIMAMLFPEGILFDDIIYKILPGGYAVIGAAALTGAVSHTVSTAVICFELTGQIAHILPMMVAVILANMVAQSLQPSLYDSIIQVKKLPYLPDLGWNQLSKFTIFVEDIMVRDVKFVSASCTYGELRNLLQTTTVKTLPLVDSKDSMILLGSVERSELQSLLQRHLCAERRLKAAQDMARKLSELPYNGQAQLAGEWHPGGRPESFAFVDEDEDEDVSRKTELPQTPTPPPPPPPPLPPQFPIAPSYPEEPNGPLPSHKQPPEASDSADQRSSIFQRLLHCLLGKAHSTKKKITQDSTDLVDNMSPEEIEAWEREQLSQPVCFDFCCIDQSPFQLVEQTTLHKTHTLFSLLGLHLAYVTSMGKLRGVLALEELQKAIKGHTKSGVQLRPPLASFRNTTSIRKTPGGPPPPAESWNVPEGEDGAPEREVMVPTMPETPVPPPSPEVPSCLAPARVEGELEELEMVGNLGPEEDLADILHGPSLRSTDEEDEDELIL
An asterisk follows results filed as active; i = inactive; . = no result given. This is a sample that favours compounds with a hit; in the whole collection about 3.8% have one here.

SMILES	MC4R barr agon	CSC inhib	TMEM16A act	Beta apoptosis	MC4R antagonist	TMEM16A inh	TMEM16A reconf	HEK293 Ca mobil	YFP-HEK293 quench	ClC-1 rat inh
CC(C(=O)Nc1ccc2c(c1)OCO2)n1cnc2c1c(=O)n(C)c(=O)n2C (centres undefined)	-1	-5	i	-1	-1	.	.	.	.	.
CN(C)S(=O)(=O)c1cccc(COC(=O)c2ccc3c(c2)OCO3)c1	-2	-2	i	-5	5	i	.	.	.	.
Oc1c(Br)cc(Br)cc1C=Nc1cccc2ncccc12	-2	7	i	-13	-2	i	18%*	i	-1	-6
O=C(Nc1nnc(C(F)(F)F)s1)C1COc2ccccc2O1 (centres undefined)	2	20	i	17	4	100*	30%*	i	-1.1	-17
CCN(CC(=O)Nc1ccccc1C(F)(F)F)C(=O)c1ccc(NC(=O)c2cccs2)cc1	-2	.	.	.	11	.	.	.	.	.
CC(C)(c1ccc(O)c([N+](=O)[O-])c1)c1ccc(O)c([N+](=O)[O-])c1	0	.	i	.	-4	.	.	.	.	.
COc1ccc(CNC(=O)c2csc(Cc3ccc(Cl)cc3)n2)cc1	1	-1	i	-6	6	100*	i	i	-1.2	-10
Cc1cc(C(=O)N/N=C/c2cccc(OC(=O)c3cccc(Br)c3)c2)n[nH]1	6	-2	i	-6	9	i	.	.	.	.
CCNc1cc2n(c(=O)n1)CCc1cc(OC)c(OC)cc1-2	0	-14	i	0	-13	i	.	.	.	.
CCN(CC)S(=O)(=O)c1cc(C(=O)Nc2cc(C)on2)c(Cl)cc1Cl	-2	-16	i	-6	27	i	.	.	.	.
CC(=O)c1cccc(NC(=O)Nc2ccc3c(c2)N(C)C(=O)CS3)c1	-2	-4	i	0	5	25*	34%*	i	-1.1	-15
CCN(CC)S(=O)(=O)c1cccc(C(=O)OCC(=O)c2ccc3c(c2)OCCO3)c1	0	-11	i	-3	12	25*	16%*	i	-0.53	-7
COc1ccccc1NC(=O)c1sc(NC(=O)c2ccco2)c(C#N)c1C	-1	14	i	5	18	i	.	.	.	.
CCOC(=O)C(c1ccccc1)C(Nc1ccc(F)cc1)c1ccccn1 (centres undefined)	0	14	i	6	1	i	.	.	.	.
Cc1cccc2c(N)c3c(nc12)CCCC3 (tested in a mixture with another compound)	-2	.	i	.	-9	.	.	.	.	.
Cc1nn(-c2ccccc2)nc1C(=O)Nc1nnc(C(F)(F)F)s1	2	28	i	14	2	100*	28%*	i	-0.73	-9
COc1ccc(-c2noc(CCC(=O)N3CCN(c4cc(C)ccc4C)CC3)n2)cc1	2	18	i	-13	12	100*	i	i	-0.94	-4
COc1ccc(Cc2nc(C(=O)Nc3ccccc3)cs2)cc1	-1	2	i	3	0	100*	24%*	i	-1.1	-15
CC1CN(S(=O)(=O)c2ccc(Cl)c(S(=O)(=O)N3CC(C)OC(C)C3)c2)CC(C)O1 (centres undefined)	0	3	i	-3	2	100*	i	i	-0.74	-1
Cn1c(=O)c2c(nc(NCCCO)n2C/C=C/c2ccccc2)n(C)c1=O	0	-6	i	1	-6	100*	i	i	-1.1	-6
O=C(COC(=O)c1cc(S(=O)(=O)N2CCOCC2)ccc1F)Nc1ccccc1C(F)(F)F	0	.	.	.	-61	.	.	.	.	.
C=C(C)COc1ccc(-c2nc(N)nc(C)c2Oc2ccccc2OC)c(O)c1	1	17	i	-2	5	i	.	.	.	.
